PubChem BioAssay
Activity calls are given as the source filed them.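 How the source made its calls, unless noted: active means inhibition of the reporter signal at or above 50%; inactive means inhibition below 50%.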

Tests used:
[1] = inhibitors of TNFa-induced NFkB p65 translocation, primary screen, imaging, HUVEC, MLSMR starter and 10KST1 sets (AID 438;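 active means inhibition above 20% together with a positive visual image hit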;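 further: compound added about 3h40 before a 20 min TNFalpha stimulation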;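 on inhibition: signal is the nuclear over cytoplasmic p65 intensity ratio per well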); conditions: HUVEC TNFa-induced p65 nuclear translocation; cell count: measured here: nuclei count (cytotoxicity indicator), at 2.08 µM; inhibition: at 2 µM, stronger effect = higher value, 0% TNFa-plus-vehicle, 100% no-TNFa wells
[2] = reduction of polyQ htt aggregates in cells – imaging, exon1htt(103Q)mCFP cells, high-content imaging, primary screen (AID 483;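 active means visual image review flags a hit and inhibition of aggregation exceeds 20%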;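 further: compound exposure lasted 3 days before fixation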;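 on nuclei count: percent of the per-plate median nuclei count of sample wells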); conditions: exon1htt(103Q)mCFP cell line, aggregate imaging, at 2 µM; inhibition of aggregation: stronger effect = higher value; nuclei count: measured here: cell count, toxicity
[3] = endothelial E-selectin expression blockers – imaging, HUVEC, immunofluorescence, MLSMR starter and 10KST1 sets, primary screen (AID 487;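 active means visually confirmed hit in the image check and inhibition above 20%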;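 on inhibition: signal is fraction of cell area covered by stained E-selectin grains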;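 on nuclei count: 100% = median nuclei count of all wells on the same plate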); conditions: HUVEC TNFalpha-induced E-selectin immunofluorescence imaging, at 2 µM; inhibition: stronger effect = higher value; nuclei count: measured here: cell number, toxicity
[4] = biological target: Voltage-gated potassium channel subunit beta-2 (Rattus norvegicus) (UniProt P62483); assay: inhibitors of rat Kvbeta2 reductase activity – biochemical, NADPH fluorescence, primary screen (AID 622;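 active means fluorescence slope higher than the sample average by over 3 SD, cut at about -0.22 in these data, passing the limit was not always enough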;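 further: slope of raw intensity against log time taken from 70 to 1610 s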); conditions: recombinant KvBeta, 4-cyanobenzaldehyde reduction, at 10 µM, stronger effect = higher value
Chain of Voltage-gated potassium channel subunit beta-2 (Rattus norvegicus) (P62483 whole entry, looked up): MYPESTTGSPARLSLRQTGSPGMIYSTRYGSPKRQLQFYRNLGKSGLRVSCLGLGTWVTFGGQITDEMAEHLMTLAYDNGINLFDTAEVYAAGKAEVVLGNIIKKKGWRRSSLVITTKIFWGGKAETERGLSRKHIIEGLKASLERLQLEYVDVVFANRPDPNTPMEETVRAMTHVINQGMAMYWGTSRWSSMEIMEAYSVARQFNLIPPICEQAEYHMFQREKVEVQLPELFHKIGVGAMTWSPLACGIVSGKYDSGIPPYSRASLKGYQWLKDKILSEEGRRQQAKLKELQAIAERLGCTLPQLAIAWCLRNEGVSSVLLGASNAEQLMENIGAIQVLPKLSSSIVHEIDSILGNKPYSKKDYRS

[5] = biological target: Voltage-gated potassium channel subunit beta-2 (Rattus norvegicus) (UniProt P62483); assay: enhancers of rat Kvbeta2 NADPH turnover – biochemical, NADPH fluorescence, primary screen (AID 623;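 active means NADPH fluorescence slope more negative than the mean of all samples by about 3 SD, 99.7% confidence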;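 further: fluorescence intensity change per second fitted from 20 to 320 s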); conditions: Recombinant KvBeta, NADPH fluorescence decrease slope, 10 min; at 10 µM; stronger effect = lower value
[6] = biological target: Muscarinic acetylcholine receptor M4 (Homo sapiens) (UniProt P08173); assay: M4-linked GIRK flux change, two-sided – cell-based, HEK293 M4/GIRK, thallium flux, BTC-AM, M4 allosteric agonist project, primary screen (AID 625;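 active means fluorescence slope after compound addition differing from the mean of all tested samples at 99.7% confidence, mostly higher but some lower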;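 further: thallium influx through GIRK channels coupled to M4 in HEK293 cells with BTC-AM dye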); conditions: at 10 µM, actives lie on both sides
Chain of Muscarinic acetylcholine receptor M4 (Homo sapiens) (P08173 whole entry, looked up): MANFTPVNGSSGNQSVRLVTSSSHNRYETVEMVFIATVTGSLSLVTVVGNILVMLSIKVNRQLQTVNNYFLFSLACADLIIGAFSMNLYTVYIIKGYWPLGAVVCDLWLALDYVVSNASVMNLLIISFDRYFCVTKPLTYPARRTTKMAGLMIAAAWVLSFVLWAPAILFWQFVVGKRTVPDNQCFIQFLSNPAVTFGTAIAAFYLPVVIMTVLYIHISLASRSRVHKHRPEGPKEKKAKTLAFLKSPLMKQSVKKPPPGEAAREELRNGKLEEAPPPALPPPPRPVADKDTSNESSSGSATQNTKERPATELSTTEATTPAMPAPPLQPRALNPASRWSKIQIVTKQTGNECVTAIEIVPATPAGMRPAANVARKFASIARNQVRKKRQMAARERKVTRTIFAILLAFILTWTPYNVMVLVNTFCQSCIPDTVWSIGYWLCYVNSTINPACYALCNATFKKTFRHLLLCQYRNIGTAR
Procedure, shortened: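 assay system = HEK293 cells with M4 receptor and GIRK channels | medium = pH 7.3 thallium assay buffer | doses = 10 µM final, single point | timing = cells overnight at 37 °C, BTC-AM loading 1 h, reads 2 min total | signal = BTC-AM fluorescence, 1 Hz kinetic reads | read-out = post-addition slope, 15–24 s, of baseline-normalized fluorescence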

[7] = blockers of RIG-like receptor reporter activation – cell-based, Sendai virus stimulus, luciferase, 10K MLSCN set, TLR/RLR signaling modifier project, primary screen (AID 602276;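 active means inhibition at or above 50% at 10 µM; inactive means inhibition below 50%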;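 further: firefly luciferase from ISG56 promoter only with Renilla not read in this screen; 0% = Sendai virus plus DMSO and 100% = medium plus DMSO without virus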); conditions: HEK293 RL24 IRF3 luciferase reporter, at 10 µM, stronger effect = higher value
[8] = TLR3 IRF3 reporter activation blockers – cell-based, poly I:C stimulus, luciferase, 10K MLSCN set, primary screen (AID 602277); conditions: HEK293-TLR3 RL24 IRF3 luciferase reporter, at 10 µM, stronger effect = higher value

Row | Structure (SMILES) | cell count [1] | inhibition [1] | inhibition of aggregation [2] | nuclei count [2] [%] | inhibition [3] | nuclei count [3] [%] | fluorescence slope [4] | NADPH fluorescence slope [5] | fluorescence slope [6] | inhibition [7] | inhibition [8]
1 | COCCNC(=O)c1ccc(Cl)c(Cl)c1 | 283 | -9.1% (inactive) | -23.9% (inactive) | 119 | 4.3% (inactive) | 116 | -0.486 (inactive) | -4.2e-05 (inactive) | 0.00569 (inactive) | -9.14% (inactive) | -8.45% (inactive)
2 | CCn1c(CSc2ncccn2)nnc1SCC(=O)N1c2ccccc2CC1C (stereo not drawn) | 644 | 27.9% (active) | -1.3% (inactive) | 103 | -3.3% (inactive) | 95.8 | -0.446 (inactive) | -7.9e-06 (inactive) | 0.00475 (inactive) | 12.2% (inactive) | 0.579% (inactive)
3 | CCC(=O)N1CCCc2cc(S(=O)(=O)N3CCCc4ccccc43)ccc21 | 684 | 2.1% (inactive) | -1.8% (inactive) | 100 | -142% (inactive) | 125 | -0.552 (inactive) | 3.3e-05 (inactive) | 0.00501 (inactive) | 20% (inactive) | 34% (inactive)
4 | CCOC(=O)c1sc(C)c2c(=O)n(CC)nnc12 | 304 | 0.8% (inactive) | -14.4% (inactive) | 102 | -56% (inactive) | 109 | -0.523 (inactive) | -2.3e-06 (inactive) | 0.00361 (inactive) | 6.72% (inactive) | 4.72% (inactive)
5 | O=C(COC(=O)c1ccc(S(=O)(=O)Nc2ccccc2)cc1)NCCN1C(=O)CSC1=O | 396 | -3.1% (inactive) | 2.9% (inactive) | 105 | -88.8% (inactive) | 117 | -0.372 (inactive) | -8.7e-05 (inactive) | 0.0079 (inactive) | 0.13% (inactive) | 19.9% (inactive)
6 | CC(=O)N1CCc2cc(S(=O)(=O)NC(CC(C)C)C(=O)N3CCn4c3nc3ccccc34)ccc21 (stereo not drawn) | 292 | 3.6% (inactive) | 8.8% (inactive) | 104 | 22.8% (inactive) | 63 | -0.329 (inactive) | 5e-05 (inactive) | 0.0063 (inactive) | 10.1% (inactive) | 9.41% (inactive)
7 | COc1ccc(OC)c(C2=NOC(C(=O)Nc3cccnc3)C2)c1 (stereo not drawn) | 738 | -14.3% (inactive) | -1.9% (inactive) | 100 | -31.9% (inactive) | 93 | -0.561 (inactive) | 5.2e-07 (inactive) | 0.00522 (inactive) | 4.03% (inactive) | 2.04% (inactive)
8 | Cc1noc(C)c1COc1cccc(C(=O)Oc2ccc3c(c2)OCO3)c1 | 329 | -9.6% (inactive) | 4.3% (inactive) | 80.2 | 1.2% (inactive) | 100 | -0.567 (inactive) | -2.5e-05 (inactive) | 0.00685 (inactive) | 8.11% (inactive) | 15.8% (inactive)
